Converted amounts (≈) assume the structure as drawn.
Assays:
[1] = biological target: T1, Poly [ADP-ribose] polymerase tankyrase-2 (Homo sapiens) (UniProt Q9H2K2); assay: Binding affinity to TNKS2 PARP domain (947 to 1162) (unknown origin) expressed in Escherichia coli BL21(DE3) assessed as thermal stabilization at 125 uM by differential scanning flourimetric analysis
T1 sequence (whole entry): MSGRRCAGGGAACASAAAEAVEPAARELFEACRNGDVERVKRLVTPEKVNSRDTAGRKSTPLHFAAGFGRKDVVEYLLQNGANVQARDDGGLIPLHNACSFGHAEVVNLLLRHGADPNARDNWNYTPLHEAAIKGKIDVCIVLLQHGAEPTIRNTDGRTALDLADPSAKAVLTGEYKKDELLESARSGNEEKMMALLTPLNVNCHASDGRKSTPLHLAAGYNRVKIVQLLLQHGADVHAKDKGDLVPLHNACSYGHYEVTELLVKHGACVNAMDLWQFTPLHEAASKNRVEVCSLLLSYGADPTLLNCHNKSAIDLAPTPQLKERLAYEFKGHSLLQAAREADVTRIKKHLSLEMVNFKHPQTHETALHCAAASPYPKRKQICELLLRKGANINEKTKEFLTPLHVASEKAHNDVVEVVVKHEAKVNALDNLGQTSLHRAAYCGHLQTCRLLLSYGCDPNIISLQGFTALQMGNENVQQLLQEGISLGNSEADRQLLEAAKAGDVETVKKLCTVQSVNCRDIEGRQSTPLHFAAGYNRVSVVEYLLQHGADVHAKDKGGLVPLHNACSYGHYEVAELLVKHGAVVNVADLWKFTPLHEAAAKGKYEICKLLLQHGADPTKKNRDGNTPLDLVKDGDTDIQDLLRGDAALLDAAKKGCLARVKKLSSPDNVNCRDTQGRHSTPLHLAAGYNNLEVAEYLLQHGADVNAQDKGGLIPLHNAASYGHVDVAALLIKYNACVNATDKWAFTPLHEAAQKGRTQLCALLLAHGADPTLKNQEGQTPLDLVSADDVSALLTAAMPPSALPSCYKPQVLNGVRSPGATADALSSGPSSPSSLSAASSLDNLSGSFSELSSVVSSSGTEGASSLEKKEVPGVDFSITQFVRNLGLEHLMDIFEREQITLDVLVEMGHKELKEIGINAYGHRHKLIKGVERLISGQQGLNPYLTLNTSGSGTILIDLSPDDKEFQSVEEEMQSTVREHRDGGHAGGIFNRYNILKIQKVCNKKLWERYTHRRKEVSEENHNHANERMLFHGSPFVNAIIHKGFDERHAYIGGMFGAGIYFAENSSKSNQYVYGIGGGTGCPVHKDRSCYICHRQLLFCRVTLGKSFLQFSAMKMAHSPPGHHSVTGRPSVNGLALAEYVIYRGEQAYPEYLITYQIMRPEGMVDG
How it was run: (§1)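 DSF dose−response. TNKS2 at 0.2 mg/mL with SYPRO Orange (5×). Compounds were serially diluted in 100% DMSO at 50× the assay concentration. Chymotrypsin (1/100 TNKS2 mass equivalents) was added to the protein–dye mix just before the run. Scanned 25−80 °C at about 2 °C/min, ex 490/em 575 nm, and Tm shift was taken against the DMSO control.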

[2] = biological target: T2, Poly [ADP-ribose] polymerase tankyrase-2 (Homo sapiens, UniProt Q9H2K2); assay: Inhibition of auto-PARsylation of GST-tagged TNKS2 PARP domain (947 to 1162) (unknown origin) expressed in Escherichia coli BL21(DE3) after 2 hrs by LC/MS analysis
T2 sequence (Q9H2K2 whole entry): T1 sequence (whole entry)

[3] = Thermodynamic solubility of the compound in pION buffer at 500 uM after 18 hrs at pH 4.0 by UV-spectrophotometric analysis; type: physicochemical; conditions: read-out: Therm_solubility
How it was run: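 A 50 mM DMSO stock was diluted into pH 4.0 pION buffer (final 500 μM test compound) and incubated sealed for 18 h. Samples were vacuum filtered, discarding the first filtrate used to wet the filter. Filtrate was mixed 1:1 with 1-propanol for UV read-out.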

[4] = biological target: T2, Poly [ADP-ribose] polymerase tankyrase-2; assay: Binding affinity to 6His-tagged TNKS2 PARP domain (947 to 1162) (unknown origin) expressed in Escherichia coli BL21(DE3) by surface plasmon resonance analysis
How it was run: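 SPR on a Biacore instrument. Running buffer: 20 mM PBS pH 7.4, 0.05% Tween20, 2% DMSO. His-tagged TNKS2 (20 μg/mL in 20 mM PBS pH 7.4) was capture-coupled at 10 μL/min onto a Ni²⁺/NHS doubly preactivated NTA chip, to a target of 5000 RU.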

[5] = biological target: T1, Poly [ADP-ribose] polymerase tankyrase-2 (Homo sapiens); assay: Binding affinity to TNKS2 PARP domain (947 to 1162) (unknown origin) expressed in Escherichia coli BL21(DE3) assessed as thermal stabilization at 1 mM by differential scanning flourimetric analysis
How it was run: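 Fragment screen by DSF. TNKS2 at 0.2 mg/mL with SYPRO Orange (5×). Compound added from 50 mM DMSO stocks, giving final 1 mM and 2% DMSO; DMSO controls on each plate. Scanned 25−80 °C at about 2 °C/min, fluorescence ex 490/em 575 nm. Curves inspected visually; Tm fitted to sigmoidal transitions.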

[6] = biological target: Protein mono-ADP-ribosyltransferase PARP6 (Homo sapiens, UniProt Q2NL67); assay: Inhibition of PARP6 (unknown origin)
[7] = biological target: T1, Poly [ADP-ribose] polymerase tankyrase-2 (Homo sapiens); assay: Binding affinity to TNKS2 PARP domain (947 to 1162) (unknown origin) expressed in Escherichia coli BL21(DE3) assessed as thermal stabilization by differential scanning flourimetric analysis; how it was run: as §1
[8] = biological target: T3, Protein mono-ADP-ribosyltransferase PARP11 (Homo sapiens) (UniProt Q9NR21); assay: Inhibition of PARP11 (unknown origin) at 10 uM relative to control
T3 sequence (whole entry): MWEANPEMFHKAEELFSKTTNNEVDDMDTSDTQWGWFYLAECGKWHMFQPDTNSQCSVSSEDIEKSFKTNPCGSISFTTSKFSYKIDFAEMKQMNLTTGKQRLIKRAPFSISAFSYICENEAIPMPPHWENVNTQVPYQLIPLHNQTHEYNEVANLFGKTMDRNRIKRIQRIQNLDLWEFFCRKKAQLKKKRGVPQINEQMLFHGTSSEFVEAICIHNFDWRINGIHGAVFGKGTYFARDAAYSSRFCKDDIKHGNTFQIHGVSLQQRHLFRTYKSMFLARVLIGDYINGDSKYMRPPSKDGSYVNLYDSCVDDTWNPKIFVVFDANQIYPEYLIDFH

[9] = biological target: T4, Protein mono-ADP-ribosyltransferase TIPARP (Homo sapiens) (UniProt Q7Z3E1); assay: Inhibition of PARP7 (unknown origin) at 10 uM relative to control
T4 sequence (whole entry): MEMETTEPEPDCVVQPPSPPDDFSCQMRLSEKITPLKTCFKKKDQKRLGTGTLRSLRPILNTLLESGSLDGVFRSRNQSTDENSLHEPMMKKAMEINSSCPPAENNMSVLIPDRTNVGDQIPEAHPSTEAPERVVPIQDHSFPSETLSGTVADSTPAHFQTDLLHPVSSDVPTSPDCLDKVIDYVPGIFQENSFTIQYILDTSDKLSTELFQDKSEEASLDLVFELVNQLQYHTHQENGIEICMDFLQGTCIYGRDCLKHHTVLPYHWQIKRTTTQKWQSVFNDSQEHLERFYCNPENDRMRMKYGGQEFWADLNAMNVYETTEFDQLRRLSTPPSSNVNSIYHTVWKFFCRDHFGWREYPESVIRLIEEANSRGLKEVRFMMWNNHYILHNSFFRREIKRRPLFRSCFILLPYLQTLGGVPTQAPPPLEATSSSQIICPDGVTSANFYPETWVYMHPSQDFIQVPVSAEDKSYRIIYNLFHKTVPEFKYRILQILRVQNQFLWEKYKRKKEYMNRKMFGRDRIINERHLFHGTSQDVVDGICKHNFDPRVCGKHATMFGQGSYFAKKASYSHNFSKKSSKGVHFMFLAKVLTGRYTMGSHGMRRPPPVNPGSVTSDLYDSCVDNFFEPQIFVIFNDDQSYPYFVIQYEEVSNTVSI

Protein mono-ADP-ribosyltransferase PARP6, sequence (Q2NL67 whole entry, the tested form may be a part): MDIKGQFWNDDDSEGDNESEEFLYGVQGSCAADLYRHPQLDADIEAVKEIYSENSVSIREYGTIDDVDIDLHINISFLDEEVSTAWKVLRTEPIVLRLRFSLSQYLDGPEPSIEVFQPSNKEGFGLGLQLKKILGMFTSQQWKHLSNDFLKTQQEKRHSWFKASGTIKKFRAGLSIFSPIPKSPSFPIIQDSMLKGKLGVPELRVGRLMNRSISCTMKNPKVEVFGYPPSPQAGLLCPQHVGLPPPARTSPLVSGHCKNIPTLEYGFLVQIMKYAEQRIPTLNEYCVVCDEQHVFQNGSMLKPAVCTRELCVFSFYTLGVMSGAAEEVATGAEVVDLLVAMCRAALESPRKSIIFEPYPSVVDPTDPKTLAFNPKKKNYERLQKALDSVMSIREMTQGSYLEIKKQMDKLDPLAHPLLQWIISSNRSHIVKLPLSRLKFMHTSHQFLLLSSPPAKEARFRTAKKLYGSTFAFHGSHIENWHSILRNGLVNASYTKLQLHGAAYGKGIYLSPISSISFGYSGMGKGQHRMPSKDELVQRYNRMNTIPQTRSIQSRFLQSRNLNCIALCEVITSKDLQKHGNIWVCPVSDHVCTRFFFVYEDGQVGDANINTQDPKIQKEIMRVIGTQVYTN

Row | SMILES | ΔTm [1] [°C] | IC50 [2] [nM] | Kd [4] [nM] | also measured
1 | Cc1cc(=O)[nH]c2cc(-c3cccc(F)c3)ccc12 | 4.4 | 150 |  | 
2 | Cc1cc(=O)[nH]c2cc(-c3ccccc3Cl)ccc12 | 6.3 | 9 | 57 | solubility thermodynamic at 18 h, 500 µM [3]: < 0.1 µg/mL
3 | Cc1cc(=O)[nH]c2ccccc12 |  | 12000 |  | ΔTm [5]: 1.1 °C
4 | Cc1cc(=O)[nH]c2cc(-c3ccc(F)cc3)ccc12 | 3.1 | 310 |  | 
5 | Oc1ccc2ccccc2n1 |  | > 20000 |  | 
6 | COCCNC(=O)c1ccc(-c2ccc3c(C)cc(=O)[nH]c3c2)c(Cl)c1 | 10.1 | 9 | 16 | 
7 | Oc1nc(-c2ccc(C(F)(F)F)cc2)nc2c1CSCC2 |  |  |  | IC50 [6]: > 10000 nM
8 | Cc1cc(=O)[nH]c2cc(-c3ccc(C(=O)O)cc3Cl)ccc12 | 7.4 | 21 |  | solubility thermodynamic at 18 h, 500 µM [3]: 4.3 µg/mL (≈ 13.7 µM)
9 | O=c1[nH]nc(Cl)c2ccccc12 |  |  |  | Activity [7]: Dose-dependent effect; ΔTm [5]: 1.3 °C
10 | Cc1cc(=O)[nH]c2cc(-c3ccccc3)ccc12 | 3.2 | 180 | 900 | solubility thermodynamic at 18 h, 500 µM [3]: 0.65 µg/mL (≈ 2.76 µM)
11 | O=C(c1cc(Cc2n[nH]c(=O)c3ccccc23)ccc1F)N1CCN(C(=O)C2CC2)CC1 |  |  |  | inhibition [8]: 72%; inhibition [9]: 84%
12 | Cc1cc(=O)[nH]c2cc(-c3ccc(C(=O)NCCN4CCOCC4)cc3Cl)ccc12 | 9.9 | 22 | 18 | solubility thermodynamic at 18 h, 500 µM [3]: 42.6 µg/mL (≈ 100 µM)
13 | Cc1cc(=O)[nH]c2cc(-c3ccc(N)cc3Cl)ccc12 | 9.4 | 39 | 39 | 
14 | COc1ccccc1-c1ccc2c(C)cc(=O)[nH]c2c1 | 1.5 | 1370 |  | 
15 | Cc1cc(=O)[nH]c2ccc(-c3ccccc3)cc12 | 0.6 | > 20000 |  | 

From ChEMBL document CHEMBL2380224, “Fragment-based ligand design of novel potent inhibitors of tankyrases” (J Med Chem, 2013)
